According to PubChem BioAssay:
Records with an inconclusive call do not appear.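 Rule for the calls, unless noted: active = viability increase at or above a cutoff of the median across tested compounds plus 3 SD (cut at about 8.5% in these data, passing the limit was not always enough); inconclusive = some gains above the cutoff, reason not given; inactive = the rest.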

Tests used:
[1] = S. cerevisiae growth inhibition in permissive medium (OD615), pilot counter-assay for S. cerevisiae lifespan shortening project, permissive growth control (AID 705;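 active = growth inhibition above 25% in both replicates, a cutoff set 3 SD above the mean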); settings: OD615, 24 h, at 10 µM, hits give high values
Summary of the method: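 Timing: 24 h exposure, 30 °C / Material: Saccharomyces cerevisiae strain carrying genetically modified DeaD replicative-lifespan system / Signal: OD at 615 nm / Compound: 10 µM single dose, 0.25% DMSO / Medium: SC raffinose/galactose permissive medium / Evaluation: reduction in yeast growth (OD615)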

[2] = S. cerevisiae growth inhibition in restrictive medium, OD615, pilot screen, restrictive growth control, yeast lifespan reduction project (AID 706;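 active = growth inhibition above a set limit, 3 SD over mean compound inhibition, in both replicates, cut at about 43% in these data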;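 note: modified DeaD lifespan yeast strain shifted to restrictive glucose medium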); settings: OD615, 48 h, at 10 µM, hits give high values
Summary of the method: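 System: Engineered S. cerevisiae DeaD strain | Detection: OD615 | Buffer or medium: CSMM-D glucose medium | Doses: 10 µM compound, 0.25% DMSO | Timing: 4 h pre-growth plus 48 h compound exposure, 30 °C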

[3] = doxorubicin toxicity protection in MRP-1 cells – H69AR cells, CellTiter-Glo, duplicate, MRP-1 activator project, pilot screen (AID 807); settings: H69AR viability with doxorubicin, CellTiter-Glo luminescence; at 10 µM; hits give high values;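 note: compound pretreatment 18-22 h then 72 h combined with doxorubicin; 0% = doxorubicin alone and 100% = vehicle without doxorubicin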
[4] = viability of HCT116 without oncogenic beta-catenin – human colon tumor cells, pilot screen (AID 823;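 active = cell viability at or below a set limit in both duplicate runs, the limit being the all-compound median minus 4 SD, cut at about 23% in these data, passing the limit was not always enough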;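 note: 0% = wells killed by 20 µM Hyamine and 100% = untreated DMSO cell wells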); settings: HCT116 beta-catenin knockout viability, CellTiter-Glo, 60 h; at 10 µM; hits give low values
[5] = viability of PTEN-null HCT116 cells – cell-based, HCT116 clonal line, CellTiter-Glo, pilot screen (AID 824;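 active = viability at or below 27.92% in each of two runs, the all-compound median minus 4 SD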;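 note: 0% = 20 µM Hyamine control and 100% = vehicle cell control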); settings: HCT116 PTEN-deleted viability, 60 h, at 10 µM, hits give low values
[6] = RAM pathway blockade in budding yeast – dse1pr::URA3 reporter, 5-FOA selection, pilot screen (AID 869;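 active = inhibition over a set limit, the all-compound mean plus 3 SD, in both replicate runs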;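 note: 0% = DMSO wells with no growth and 100% = 10 µM 1-NA-PP1 with full growth; RAM network block rescues cells from 5-FOA so hits raise OD615 growth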); settings: S. cerevisiae dse1pr::URA3 5-FOA growth, OD615, 2 d; at 10 µM; hits give high values; strain carries analog-sensitive mutant Cbk1 kinase
[7] = RAM signaling pathway blockade in yeast – S. cerevisiae, Pdr1DBD-CYC8 efflux-inhibited sensitized strain, primary screen (AID 1298;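 active = RAM network inhibition above 8.4% in each of two replicates, 3 SD over the compound average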;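 note: 0% = DMSO untreated cells without growth and 100% = 10 µM 1-NA-PP1 full growth; higher means more yeast growth rescued from 5-FOA killing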); settings: S. cerevisiae cbk1-as DSE1-URA3 strain, 5-FOA growth OD615, 2 d; at 50 µM; hits give high values

COCc1nnc(SCC(=O)Nc2cccc(Cl)c2C)n1-c1ccccc1
inactive: growth inhibition [1] -5.62% | growth inhibition [2] -13% | viability increase [3] -0.41% | viability [4] 107% | viability [5] 93.3% | inhibition [6] 0.57% | RAM network inhibition [7] 3.49%

COCCCNC(=O)Cn1cc2c(n1)CCCCC2
inactive: growth inhibition [1] 3.39% | growth inhibition [2] -2.59% | viability increase [3] 0.05% | viability [4] 104% | viability [5] 106% | inhibition [6] -0.6% | RAM network inhibition [7] 4.53%

C=CCc1c(C)nc(SC)nc1Nc1ccc(C(C)=O)cc1
inactive: growth inhibition [1] -6.88% | growth inhibition [2] -6.6% | viability increase [3] -3.83% | viability [4] 83.8% | viability [5] 87.1% | inhibition [6] 1.53% | RAM network inhibition [7] 6.87%

C=CCSc1nnc(-c2cc(Br)ccc2N)c(=O)[nH]1
inactive: growth inhibition [1] -14.6% | growth inhibition [2] -18% | viability increase [3] 0.99% | viability [4] 102% | viability [5] 96.5% | inhibition [6] 0.7% | RAM network inhibition [7] 2.42%

CCOC(=O)N1CCN(C(=O)CCSc2ccccc2)CC1
inactive: growth inhibition [1] 2.04% | growth inhibition [2] 2.15% | viability increase [3] 0.84% | viability [4] 99.7% | viability [5] 97% | inhibition [6] 0.07% | RAM network inhibition [7] 0.95%

O=C(NCCCN1CCCC1=O)c1ccccc1NS(=O)(=O)c1ccc(F)cc1
inactive: growth inhibition [1] -7.5% | growth inhibition [2] -22% | viability increase [3] -2.44% | viability [4] 88.9% | viability [5] 94.1% | inhibition [6] 1.57% | RAM network inhibition [7] 5.37%

O=C(CN1C(=O)CCC1=O)Nc1nc(-c2ccccn2)cs1
inactive: growth inhibition [1] -5.94% | growth inhibition [2] -9.21% | viability increase [3] -0.35% | viability [4] 106% | viability [5] 101% | inhibition [6] 0.045% | RAM network inhibition [7] 3.42%

COc1ccccc1NC(=O)c1c(NC(=O)c2ccco2)sc2c1CCC2
inactive: growth inhibition [1] -9.49% | growth inhibition [2] -18.1% | viability increase [3] -2.92% | viability [4] 80.2% | viability [5] 72% | inhibition [6] 2.31% | RAM network inhibition [7] 2.6%

Oc1ccccc1CNc1nc2ccccc2n1CCN1CCCCC1
inactive: growth inhibition [1] -15.8% | growth inhibition [2] -9.88% | viability increase [3] -8.6% | viability [4] 52.5% | viability [5] 48.8% | inhibition [6] 2.86% | RAM network inhibition [7] 1.77%

CC(C)C(=O)Nc1c(C(=O)c2ccc(F)cc2)oc2ccccc12
inactive: growth inhibition [1] -8.13% | growth inhibition [2] -2.55% | viability increase [3] 0.04% | viability [4] 105% | viability [5] 91.2% | inhibition [6] 1.55% | RAM network inhibition [7] 1.81%

O=C(Nc1ccc(N2CCCC2)c(Cl)c1)c1ccco1
inactive: growth inhibition [1] -2.11% | growth inhibition [2] 8.76% | viability increase [3] 0.68% | viability [4] 91.5% | viability [5] 89.1% | inhibition [6] 1.51% | RAM network inhibition [7] 0.62%

c1ccc(-n2ncc3c(NCc4cccnc4)ncnc32)cc1
inactive: growth inhibition [1] -9.01% | growth inhibition [2] 2.41% | viability increase [3] 3.3% | viability [4] 88.1% | viability [5] 83.6% | inhibition [6] 2.49% | RAM network inhibition [7] 0.31%

Cc1ccc(C(=O)NCCCC(=O)O)o1
inactive: growth inhibition [1] -6.95% | growth inhibition [2] -1.79% | viability increase [3] -2.22% | viability [4] 97.4% | viability [5] 96.9% | inhibition [6] 0.1% | RAM network inhibition [7] 5.07%

O=C1c2oc3ccc(F)cc3c(=O)c2C(c2ccncc2)N1CCN1CCOCC1 (centres undefined)
inactive: growth inhibition [1] 3.02% | growth inhibition [2] 3.27% | viability increase [3] 0.53% | viability [4] 110% | viability [5] 99.2% | inhibition [6] 1.26% | RAM network inhibition [7] 0.47%

CCOc1cccc2sc(NC(=O)c3ccc(Br)s3)nc12
inactive: growth inhibition [1] -25.6% | growth inhibition [2] -9.82% | viability increase [3] -3.55% | viability [4] 65.4% | viability [5] 58% | inhibition [6] 2.42% | RAM network inhibition [7] 4.63%

Cc1nn2cc(-c3ccccc3)nc2s1
inactive: growth inhibition [1] -5.37% | growth inhibition [2] -7.45% | viability increase [3] -1.05% | viability [4] 93.3% | viability [5] 91.6% | inhibition [6] 0.575% | RAM network inhibition [7] 4.7%

CCc1ccc2nc(NC3=NCN(CCOC)CN3)nc(C)c2c1
inactive: growth inhibition [1] -2.2% | growth inhibition [2] -4.05% | viability increase [3] -2.81% | viability [4] 63% | viability [5] 66.9% | inhibition [6] 1.18% | RAM network inhibition [7] -1.8%

CCCN1Cc2cccc(C(=O)Nc3ccc4c(c3)OCCO4)c2C1=O
inactive: growth inhibition [1] 0.22% | growth inhibition [2] -5.64% | viability increase [3] 0.47% | viability [4] 106% | viability [5] 97.2% | inhibition [6] 1.35% | RAM network inhibition [7] 2.75%

COc1ccc(C(=O)c2coc3ccc(O)c(CN4CCOCC4)c23)cc1
inactive: growth inhibition [1] -5.46% | growth inhibition [2] -12% | viability increase [3] -4.42% | viability [4] 77.2% | viability [5] 80.3% | inhibition [6] 1.79% | RAM network inhibition [7] -1.13%

COc1ccc(C(=O)Oc2ccc3c(c2)OCO3)cc1OC
inactive: growth inhibition [1] -6.54% | growth inhibition [2] -4.45% | viability increase [3] -0.06% | viability [4] 85.9% | viability [5] 100% | inhibition [6] 1.68% | RAM network inhibition [7] 3.32%

CCOC(=O)CNC(=O)Cn1cnc2sc(C)c(S(=O)(=O)N3CCC(C)CC3)c2c1=O
inactive: growth inhibition [1] -5.06% | growth inhibition [2] -1.62% | viability increase [3] -2.55% | viability [4] 94% | viability [5] 93.6% | inhibition [6] 0.32% | RAM network inhibition [7] 4.1%

CC1(C)CC(n2c(NCCO)nc3c(c2=O)C2(CCCC2)Cc2ccccc2-3)CCO1 (centres undefined)
inactive: growth inhibition [1] 11.7% | growth inhibition [2] 2.4% | viability increase [3] -6.73% | viability [4] 96.2% | viability [5] 93.4% | inhibition [6] 0.65% | RAM network inhibition [7] 7.43%

Cc1c(C(=O)NCc2ccc3c(c2)OCO3)oc2ccc(S(=O)(=O)N3CCCCCC3)cc12
inactive: growth inhibition [1] -14% | growth inhibition [2] -7.72% | viability increase [3] -1.19% | viability [4] 77.5% | viability [5] 77.3% | inhibition [6] 1.82% | RAM network inhibition [7] 10.9%

COC(=O)CC1=C(C)C(=O)CC2C(C)(C)CCCC12C (centres undefined)
inactive: growth inhibition [1] 4.86% | growth inhibition [2] -8.22% | viability increase [3] 1.01% | viability [4] 85.6% | viability [5] 94% | inhibition [6] 1.27% | RAM network inhibition [7] 4.48%

Cc1ccc(NS(=O)(=O)c2ccc3c(c2)oc(=O)n3C)cc1F
inactive: growth inhibition [1] -11% | growth inhibition [2] -10.8% | viability increase [3] 0.32% | viability [4] 89.1% | viability [5] 86.1% | inhibition [6] 1.1% | RAM network inhibition [7] 3.85%

COc1cccc(NC(=O)CSc2nnc(Cn3c(=O)sc4ccccc43)n2C)c1
inactive: growth inhibition [1] 1.18% | growth inhibition [2] 18.9% | viability increase [3] -2.91% | viability [4] 102% | viability [5] 104% | inhibition [6] 2.37% | RAM network inhibition [7] 4.95%

Cc1nn(C)c(C)c1S(=O)(=O)N(CC(=O)NCc1ccco1)c1ccc(C(C)C)cc1
inactive: growth inhibition [1] -10.3% | growth inhibition [2] -2.95% | viability increase [3] -5.76% | viability [4] 96.8% | viability [5] 97.3% | inhibition [6] -0.17% | RAM network inhibition [7] 7.88%

COc1ccc(NC(=O)CCCC2=NS(=O)(=O)c3ccccc3N2)cc1
inactive: growth inhibition [1] -8.46% | growth inhibition [2] -7.47% | viability increase [3] -3.01% | viability [4] 103% | viability [5] 99.3% | inhibition [6] 1.23% | RAM network inhibition [7] 3.11%

CCC(C#CCN1CCOCC1)(CC)OCCC#N
inactive: growth inhibition [1] -6.57% | growth inhibition [2] -3.89% | viability increase [3] -0.51% | viability [4] 97% | viability [5] 95.9% | inhibition [6] 1.35% | RAM network inhibition [7] 0.88%

COc1ccc(-c2cn3c(C)c(C(=O)Nc4ccncc4)sc3n2)cc1
inactive: growth inhibition [1] -4.55% | growth inhibition [2] -15.3% | viability increase [3] -3.37% | viability [4] 102% | viability [5] 90.1% | inhibition [6] 3.6% | RAM network inhibition [7] 5.99%

CN1CCN(C(=O)C2CC(=O)N(c3ccc(F)c(Cl)c3)C2)CC1 (centres undefined)
inactive: growth inhibition [1] -6.12% | growth inhibition [2] -6.44% | viability increase [3] -0.63% | viability [4] 96% | viability [5] 95.9% | inhibition [6] 2.12% | RAM network inhibition [7] 3.12%

CC(=O)Nc1ccc(NC(=O)CCC(=O)NCCO)cc1
inactive: growth inhibition [1] -10.7% | growth inhibition [2] -16.7% | viability increase [3] -0.28% | viability [4] 90.8% | viability [5] 92.8% | inhibition [6] 0.825% | RAM network inhibition [7] 5.19%

CCN(CC)C(=O)C1CCCN(C/C=C/c2ccccc2)C1 (centres undefined)
inactive: growth inhibition [1] -5% | growth inhibition [2] -9.31% | viability increase [3] -0.55% | viability [4] 84.9% | viability [5] 90.9% | inhibition [6] 0.74% | RAM network inhibition [7] -1.53%

COc1ccccc1C(=O)NCc1ccc2c(c1)OCO2
inactive: growth inhibition [1] -21.2% | growth inhibition [2] -10.3% | viability increase [3] 0.91% | viability [4] 107% | viability [5] 107% | inhibition [6] 0.52% | RAM network inhibition [7] 2.54%

O=C(NCCO)c1ccc(-c2nnc(N3CCOCC3)c3ccccc23)cc1
inactive: growth inhibition [1] -8.54% | growth inhibition [2] -14.4% | viability increase [3] 0.15% | viability [4] 89.1% | viability [5] 89.6% | inhibition [6] 0.425% | RAM network inhibition [7] 3.24%

Cc1ccc(N(CC(=O)NCc2cccnc2)S(C)(=O)=O)cc1C
inactive: growth inhibition [1] -8.32% | growth inhibition [2] -10.2% | viability increase [3] -2.97% | viability [4] 97.3% | viability [5] 98.8% | inhibition [6] 0.71% | RAM network inhibition [7] 2.28%

O=C(COc1ccccc1)Nc1ccc(S(=O)(=O)N2CCCC2)cc1
inactive: growth inhibition [1] -12.9% | growth inhibition [2] -12.5% | viability increase [3] -1.84% | viability [4] 99.5% | viability [5] 88.7% | inhibition [6] 2.33% | RAM network inhibition [7] 2.76%
